VLA-4 inh: inhibition in a human VLA-4 binding assay; P13612; VLA-4 expressing cells, ligand binding flow cytometry; inhibition, % (about 7 µM as worked out from the volumes in the protocol); actives 0.2% (n = 330,000); AID 2557; in the data active = inhibition above about 50%
Target sequence (P13612 whole entry, looked up): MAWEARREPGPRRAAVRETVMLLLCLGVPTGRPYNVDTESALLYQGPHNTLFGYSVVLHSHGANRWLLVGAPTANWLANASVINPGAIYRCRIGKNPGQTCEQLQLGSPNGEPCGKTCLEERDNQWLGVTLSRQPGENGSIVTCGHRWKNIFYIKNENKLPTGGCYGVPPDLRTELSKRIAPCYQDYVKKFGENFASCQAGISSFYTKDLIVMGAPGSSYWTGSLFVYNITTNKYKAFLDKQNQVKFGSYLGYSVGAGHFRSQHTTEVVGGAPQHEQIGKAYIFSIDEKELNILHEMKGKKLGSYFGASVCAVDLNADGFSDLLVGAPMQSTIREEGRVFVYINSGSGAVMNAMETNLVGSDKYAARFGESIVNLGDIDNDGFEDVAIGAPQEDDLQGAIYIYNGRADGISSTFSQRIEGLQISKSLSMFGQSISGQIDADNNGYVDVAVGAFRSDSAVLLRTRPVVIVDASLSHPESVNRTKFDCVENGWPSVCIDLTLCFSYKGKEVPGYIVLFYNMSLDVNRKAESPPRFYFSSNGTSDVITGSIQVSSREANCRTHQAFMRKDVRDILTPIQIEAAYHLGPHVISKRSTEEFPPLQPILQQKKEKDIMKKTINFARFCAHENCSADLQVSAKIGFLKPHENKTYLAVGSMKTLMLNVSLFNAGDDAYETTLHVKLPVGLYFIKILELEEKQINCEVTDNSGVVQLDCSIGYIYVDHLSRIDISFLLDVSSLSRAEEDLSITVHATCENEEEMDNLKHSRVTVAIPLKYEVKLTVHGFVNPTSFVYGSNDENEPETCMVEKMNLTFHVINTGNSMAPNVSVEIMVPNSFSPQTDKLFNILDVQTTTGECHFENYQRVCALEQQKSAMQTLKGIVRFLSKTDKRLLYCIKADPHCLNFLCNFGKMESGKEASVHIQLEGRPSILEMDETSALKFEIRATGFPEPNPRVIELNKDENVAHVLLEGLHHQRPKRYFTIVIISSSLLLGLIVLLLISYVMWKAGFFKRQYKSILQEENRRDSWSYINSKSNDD
Platelet DG rel: modulates dense granule release in human platelets | inhibition, %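 (compounds screened at 7.5 µM in platelet-rich plasma)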 | actives 0.22% (n = 300,000) | human platelet-rich plasma, SFLLRN dense granule ATP release, luminescence;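 active = mean replicate score, as percent of positive control, at or above 50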
TAAR1 antag: antagonists of human TAAR1; inhibition, % at 3 µM; Q96RJ0; actives 1.5% (n = 360,000); CHO RD-HGA16 TAAR1, Fluo-8 calcium fluorescence, antagonist;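 active = inhibition above a per-plate cutoff, the mean inhibition of test compounds on that plate plus 3 SD, cut at about 49% in these data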;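 also: 0% = DMSO plus EC80 beta-PEA response and 100% = DMSO alone without agonist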
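Assay system: RD-HGA16 CHO cells with stable hTAAR1 and Gα16 / Reagent: EC80 β-phenethylamine stimulus / Doses: 3 µM, single point / Timing: dye loading 75 min at 37 °C, then 30 min room temperature / Measured by: Fluo-8 intracellular calcium dye fluorescence, real-time kinetic reads / Controls: vehicle wells and EC80 agonist wells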
TAAR1 agonist: agonists of human TAAR1. Q96RJ0. CHO RD-HGA16 TAAR1, Fluo-8 calcium fluorescence; vehicle wells 0%, saturating PEA agonist 100%. activation, % at 3 µM. actives 0.99% (n = 360,000). AID 624467;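 active = activation above the mean activation of all test compounds in the run plus 3 SD, cut at about 38% in these data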
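test system = CHO RD-HGA16 cells carrying human TAAR1 plus Gα16 | schedule = 17-24 h seeding, 75 min 37 °C dye, 30 min RT | compound dosing = 3 µM single concentration | control set = DMSO and PEA EC100 | replicates = n 1 | signal = Fluo-8 fluorescence, 5 s baseline then 140 s kinetic read | measure = percent activation vs PEA EC100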
Rce1 inhib: blocks yeast Ras-converting enzyme; calls only; yeast membranes, quenched prenylated peptide cleavage fluorescence; Q03530; AID 2563; actives 0.27% (n = 290,000);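 active = fall in fluorescence gain of 50% or more versus controls, with final raw signal at or below 3038400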;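 also: plate controls were neutral control wells for no effect and wells lacking membranes for full effect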
TAAR1 ag confirm: confirmation of human TAAR1 agonists | AID 651783 | CHO RD-HGA16 TAAR1, Fluo-8 calcium fluorescence; scaled: DMSO 0%, maximal phenethylamine 100% | shares compounds with TAAR1 agonist | activation, % at 3 µM | actives 82% (n = 2,400);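 active = activation above a cutoff set at the run's mean compound activation plus 3 SD, cut at about 39% in these data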
Ga16 nonsel ag: nonselective agonism, TAAR1 counter-screen; shares compounds with TAAR1 agonist; CHO-Ga16 parental, Fluo-8 calcium fluorescence; normalized to maximal ATP response, DMSO zero; activation, % at 3 µM; actives 50% (n = 2,400); AID 651787;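 active = activation above the run cutoff, the mean activation over all tested wells plus 3 SD, cut at about 12% in these data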;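 also: 0% = DMSO wells and 100% = maximal ATP response on the peak over basal ratio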
TAAR1 desensitize: TAAR1 response desensitization, agonist counter-screen. shares compounds with TAAR1 agonist. CHO RD-HGA16 hTAAR1, Fluo-8 calcium, beta-PEA response inhibition. inhibition, % at 3 µM. actives 46% (n = 2,400). AID 651951;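 active = inhibition above the run cutoff, the mean inhibition of all test compounds plus 3 SD, cut at about 49% in these data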;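 also: beta-PEA stimulus applied at its EC80; loss of beta-PEA calcium signal after compound pretreatment read as receptor desensitization; 0% = DMSO with beta-PEA at EC80 and 100% = DMSO alone without agonist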
Ga16 nonsel ant: nonselective Ga16 antagonism, counter-screen; CHO-Ga16 ATP-induced calcium, Fluo-8 fluorescence; actives 39% (n = 2,400); inhibition, % at 3 µM; shares compounds with TAAR1 agonist;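 active = inhibition above the plate's mean compound inhibition plus 3 SD, computed per plate, cut at about 22% in these data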;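 also: 0% = EC80 ATP with DMSO and 100% = DMSO wells without ATP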
An asterisk follows results filed as active; i = inactive; x = no result shown; ! = not active in a repeat. Rows were chosen to be rich in hits. Some 2.6% of all compounds tested hit in one or more screens of this group.

SMILES	VLA-4 inh	Platelet DG rel	TAAR1 antag	TAAR1 agonist	Rce1 inhib	TAAR1 ag confirm	Ga16 nonsel ag	TAAR1 desensitize	Ga16 nonsel ant
COc1cccc(CNCCc2cccc(F)c2)c1OC	14	-6	-10	66*	i	77*	1	44	9
COc1cc(O)cc2c1C(=O)O[C@@H](C)CCCC(=O)CCCCC2	-5	-3	19	62*	i	30	10	10	18
Cc1cc(C)cc(N2C(=O)NC(=O)/C(=C/c3cccn3-c3ccc(Cl)cc3)C2=O)c1	10	1	-6	17	i	x	x	x	x
CCOC(=O)C1(c2ccccc2)CCN(CCC(=O)Nc2ccc(OC)cc2)CC1	x	x	-16	5	x	x	x	x	x
CN1/C(=C\C=C2C(=O)NC(=O)NC2=O)C(C)(C)c2ccccc21	0	0	34	86*	i	21	27*	22	25*
NP(=O)(Oc1ccccc1)Oc1ccccc1	x	x	7	2	x	x	x	x	x
c1ccc(CN2CCN(Cc3ccc4ccccc4c3)CC2)cc1	-13	2	-22	2	i	x	x	x	x
O=C(NCCN1CCC2(CC1)C(=O)NCN2c1ccccc1)c1ccc2ccccc2c1	x	x	105*	112*	x	91*	66*	107*	101*
COc1cc(CC(C)N)c(OC)cc1I (stereo unspecified)	47	3	-10	40*!	i	39*	0	15	12
Cc1cc(N2CCNC[C@H]2C)ccc1N1CC[C@H](O)C1	x	x	-21	3	x	x	x	x	x
CCCCN1C(=O)NC(=O)C2(Cc3c(nc4ccccn4c3=O)N3CCc4ccccc4C32)C1=O (stereo unspecified)	2	7	24	61*	i	90*	33*	40	11
Cc1ccc(N2C(=O)NC(=O)/C(=C\C=C\c3ccco3)C2=O)cc1C	38	1	35	54*	i	76*	48*	69*	29*
CN1/C(=C\C=Nc2ccccc2)C(C)(C)c2ccccc21	i	4	1	14	i	x	x	x	x
CCN1C[C@@]2(COC)C3[C@@H](OC)[C@H]4[C@@H]1[C@@]3(C1C[C@@]3(O)[C@H](OC(=O)c5ccccc5)C1[C@]4(OC(C)=O)[C@@H](O)[C@H]3OC)[C@@H](OC)C[C@H]2O (stereo partly specified)	-20	5	x	x	i	x	x	x	x
O=C(NCCN1CCC2(CC1)C(=O)NCN2c1ccccc1)c1ccc(F)cc1	x	x	100*	98*	x	63*	50*	95*	79*
CCCCCCn1c(=O)c(C(=O)Nc2ncccc2C)c(O)c2ccccc21	3	-2	74*	106*	i	55*	30*	48	35*
CCOC(=O)[C@]12Cc3ccc(C)cc3[C@H]1N(C1CCCCC1)C(=O)c1cc(OC)ccc12	x	x	15	3	x	x	x	x	x
O=C1NC(=O)N(c2ccccc2)C(=O)/C1=C/C=C/c1ccco1	27	9	40	57*	i	30	13*	22	2
Cc1ccccc1CCNCc1cc2cccc(C)c2[nH]c1=O	0	9	86*	108*	i	112*	17*	98*	7
COc1cccc(NC2=NCCS2)c1	x	x	-17	2	x	x	x	x	x
COc1cc(CCN)ccc1O	3	x	31	90*	x	87*	4	67*	7
Cn1cccc1CNCCc1ccc(F)cc1	4	2	32	49*	i	82*	9	54*	7
O=C1CCCN1CC#CCN1CCCC1	-34	-2	-12	8	i	x	x	x	x
O=C(NC1CCCCC1)N1Cc2cc(Br)ccc2-n2nncc2C1	x	x	4	0	x	x	x	x	x
CC1OC(NCCc2ccccc2)C(O)C(O)C1O (stereo unspecified)	4	-9	x	x	i	x	0	x	2
SMILES	VLA-4 inh	Platelet DG rel	TAAR1 antag	TAAR1 agonist	Rce1 inhib	TAAR1 ag confirm	Ga16 nonsel ag	TAAR1 desensitize	Ga16 nonsel ant
COc1cc(/C=C/[N+](=O)[O-])ccc1OC(=O)c1cccnc1	3	-2	24	56*	i	87*	62*	67*	60*
Fc1ccc(CCNCc2ccccc2Cl)cc1	0	-2	-18	64*	i	62*	8	24	6
COc1cccc(C)c1NC1=NCCO1	x	x	61*	87*	x	92*	1	87*	-3
C[C@]12CC[C@@H](O)CC1=CC(=O)C1C2CC[C@]2(C)C(=O)CCC12 (stereo partly specified)	-17	x	-5	4	x	x	x	x	x
Cc1cccc(C)c1NC1=NCCCCS1	5	12	5	0	i	x	x	x	x
CNc1ccc2oc(C[C@H]3O[C@@]4(CC[C@H]3C)O[C@H]([C@H](C)C(=O)c3ccc[nH]3)[C@H](C)C[C@H]4C)nc2c1C(=O)O	-47	28	106*	198*	i	184*	146*	107*	101*
Fc1ccc(CNCCc2ccccc2)cc1	-10	-4	-21	49*	i	76*	15*	27	-1
Cc1oc2ccc(OC(=O)N(C)C)cc2c1C(=O)OC(C)C	-5	-2	4	11	i	x	x	x	x
COc1cc2c(c(OC)c1)C(=O)OC(C)CCCC(=O)CCCCC2 (stereo unspecified)	1	6	8	-1	i	x	x	x	x
COc1ccc(-n2c(CN3CCOCC3)nc3ccccc3c2=O)c(OC)c1	7	-11	-15	1	i	x	x	x	x
O=C(NCCN1CCC2(CC1)C(=O)NCN2c1ccccc1)c1ccc(Cl)cc1	x	x	105*	108*	x	92*	72*	106*	100*
CC1(C)CSC(=NCc2ccccc2)N1	8	3	88*	132*	i	111*	81*	95*	68*
COc1ccccc1CCNCc1ccc(OC)c(OC)c1OC	10	-9	55*	62*	i	85*	3	74*	0
Fc1ccccc1CCNCc1cccc2ccccc12	-1	13	15	8	i	x	x	x	x
CN1C(=O)/C(=C/c2ccc(Cl)s2)C(=O)NC1=S	19	3	21	20	i	x	x	x	x
CNCC(O)c1cccc(OC(=O)c2ccccc2C)c1 (stereo unspecified)	8	x	-4	12	i	x	x	x	x
CC1(C)OC(c2ccccc2)=C/C(=C/C=C2C(=O)NC(=O)NC2=O)O1	1	14	70*	98*	i	10	21*	31	33*

Assay outcomes as filed in PubChem BioAssay.
